Laboratory results as given in ChEMBL document CHEMBL1129614, “Antitumor benzothiazoles. 3. Synthesis of 2-(4-aminophenyl)benzothiazoles and evaluation of their activities against breast cancer cell lines in vitro and in vivo” (J Med Chem, 1996).

Assays:
MDA-MB-468 [1] = assay: In vitro inhibitory activity against mammary carcinoma MDA 468 cell lines; type: functional, cell-based; settings: Homo sapiens
Procedure, shortened: (§1)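 MDA 468 cells kept in RPMI 1640 with 10% FBS and antibiotics under 5% CO2. They were seeded at 2.5-3 × 10² per well and left 4 h to attach. Drug from 10 mM DMSO stocks was diluted to 1 pM–100 µM final (DMSO ≤0.25%), n = 8, and incubated 10 days. MTT was added for 4 h, formazan solubilized in DMSO/glycine buffer, and A550 read as a measure of viable cells.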

MCF7 [2] = assay: In vitro inhibitory activity against mammary carcinoma MCF-7 cell lines; type: functional, cell-based; settings: Homo sapiens
Procedure, shortened: (§2)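 Cells kept in RPMI 1640 with 10% FBS, penicillin and streptomycin, under 5% CO2, and subcultured twice weekly in log phase. They were seeded at 2.5-3 × 10² per well and left 4 h to adhere. Drug from 10 mM DMSO stocks was given at 1 pM–100 µM final (DMSO ≤0.25%), n = 8, for 7 days. MTT was added for 4 h, formazan dissolved in DMSO/glycine buffer, and absorbance read at 550 nm as viable cell number.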

IGR-37 cell line = assay: In vitro cytotoxicity against […] human melanoma cancer cell line; type: functional, cell-based
T47D = assay: In vitro cytotoxicity against T47D human breast cancer cell line with ER negative; type: functional, cell-based; procedure, shortened: as §2
MDA-MB-468 [3] = assay: In vitro cytotoxicity against MDA 468 human breast cancer cell line with ER negative EGFR positive; type: functional, cell-based; procedure, shortened: as §1
PC-3 = assay: In vitro cytotoxicity against PC-3 human prostate cancer cell line; type: functional, cell-based; procedure, shortened: as §2
MDA-MB-231 = assay: In vitro cytotoxicity against MDA 231 human breast cancer cell line with EGFR positive erbB3 positive; type: functional, cell-based; procedure, shortened: as §2
MCF7 [4] = assay: In vitro cytotoxicity against MCF-7 human breast cancer cell line with ER positive; type: functional, cell-based; procedure, shortened: as §2
SK-BR-3 = assay: In vitro cytotoxicity against SKBR 3 human breast cancer cell line with ER negative; type: functional, cell-based; procedure, shortened: as §2
HT-29 = assay: In vitro cytotoxicity against HT-29 human colon cancer cell line; type: functional, cell-based
DU-145 = assay: In vitro cytotoxicity against DU-145 human prostate cancer cell line; type: functional, cell-based; procedure, shortened: as §2
A204 = assay: In vitro cytotoxicity against A204 human rhabdomyosarcoma cancer cell line; type: functional, cell-based
WiDr = assay: In vitro cytotoxicity against WiDr human colon cancer cell line; type: functional, cell-based
T-24 = assay: In vitro cytotoxicity against T24 human bladder cancer cell line
ZR-75-1 = assay: In vitro cytotoxicity against ZR 75 human breast cancer cell line with ER positive; type: functional, cell-based; procedure, shortened: as §2
A2780 = assay: In vitro cytotoxicity against A2780 human ovarian cancer cell line; type: functional, cell-based
MCF7 [5] = assay: In vitro cytotoxicity against MCF-7/Adr human breast cancer cell line; type: functional, cell-based; procedure, shortened: as §2

SMILES	IC50 (MDA-MB-468 [1]) [µM]	IC50 (MCF7 [2]) [µM]	further results
COc1cccc2sc(-c3ccc(N)cc3Cl)nc12	> 10	> 10	–
c1ccc2sc(-c3ccc(N4CCCCC4)cc3)nc2c1	> 10	> 10	–
COc1cc(OC)c2sc(-c3ccc(N)cc3)nc2c1	> 10	> 10	–
c1ccc2sc(-c3ccc(N4CCOCC4)cc3)nc2c1	> 10	> 10	–
COc1cc(OC)c2nc(-c3ccc(N)cc3)sc2c1	–	> 10	–
Nc1ccc(-c2nc3ccc(O)cc3s2)cc1	> 10	> 1	–
Nc1ccc(-c2nc3ccccc3s2)cn1	> 10	> 10	–
COc1cc2nc(-c3ccc(N)cc3)sc2cc1OC	> 10	> 10	–
Nc1ccc(-c2nc3cc(O)cc(O)c3s2)cc1	–	> 10	–
Nc1ccc(-c2nc3cc(OCc4ccccc4)ccc3s2)c(Cl)c1	> 10	> 10	–
c1ccc2sc(-c3ccncc3)nc2c1	> 10	> 10	–

Second part, led by results:

IC50 (MDA-MB-468 [1]) [µM]	IC50 (MCF7 [2]) [µM]	SMILES	further results
< 0.001	< 0.0001	Nc1ccc(-c2nc3ccccc3s2)cc1	IC50 (IGR-37 cell line): > 30 µM; IC50 (T47D): > 10 µM; IC50 (MDA-MB-468 [3]): 0.0016 µM; IC50 (PC-3): > 30 µM; IC50 (MDA-MB-231): 0.017 µM; IC50 (MCF7 [4]): 0.0008 µM; IC50 (SK-BR-3): 0.0081 µM; IC50 (HT-29): > 30 µM; IC50 (DU-145): > 30 µM; IC50 (A204): > 30 µM; IC50 (WiDr): > 30 µM; IC50 (T-24): > 30 µM; IC50 (ZR-75-1): 0.028 µM; IC50 (A2780): > 30 µM; IC50 (MCF7 [5]): > 10 µM
> 0.001	< 0.01	Cc1cc(-c2nc3ccccc3s2)cc(Cl)c1N	–
> 1	< 0.01	Nc1ccc(-c2nc3ccccc3o2)cc1	–
–	< 0.01	N#Cc1cc(-c2nc3ccccc3s2)ccc1N	–
> 10	> 1	Nc1ccc(-c2nc3ccccc3[nH]2)cc1	–
< 0.0001	< 0.0001	COc1ccc2nc(-c3ccc(N)c(I)c3)sc2c1	–
< 0.0001	< 0.0001	CCc1cc(-c2nc3ccccc3s2)ccc1N	–
> 10	< 0.0001	COc1ccc2nc(-c3ccc(N)cc3)sc2c1	–
–	< 1	c1ccc2sc(-c3ccc(N4CCCC4)cc3)nc2c1	–
> 10	> 0.0001	Nc1ccc(-c2nc3ccccc3s2)cc1O	–
< 0.01	< 0.01	Nc1ncc(-c2nc3ccccc3s2)cc1Br	–
< 0.1	< 0.0001	Nc1ccc(-c2nc3ccccc3s2)cc1Cl	–
